“Also recorded” adds a separate entry of the source. Like-named read-outs stand apart in the source and are kept apart here.
What was measured:
P. falciparum Dd2 = assay: In vitro P. falciparum blood-stage growth inhibition assay; type: cell-based, Plasmodium falciparum
[1] = tested on: P. berghei (ANKA) liver stage; assay: In vitro P. berghei liver-stage assay; type: cell-based, Plasmodium berghei; conditions: read-out: EC50, liver stages; in vitro
Outline: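 HepG2 cells (~17,500 per well, in duplicate) were cultured 18–24 h, then the medium was exchanged and compound added. After 1 h, 4,000 P. berghei ANKA GFP–luc sporozoites per well were added, freshly dissected from A. stephensi mosquitoes. Plates were spun 10 min at 1,000 r.p.m. and incubated 48 h at 37 °C. Parasite load was read by Bright-Glo luminescence.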

recombinant human DHODH = recombinant human DHODH (Homo sapiens, UniProt Q02127); assay: Human DHODH biochemical assay
Outline: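 Recombinant human DHODH at 13 nM was tested against a 20-point inhibitor dilution series. Reactions contained 1 mM L-dihydroorotate (excess), 100 µM dodecylubiquinone as electron acceptor and 60 µM 2,6-dichloroindophenol as indicator, in 50 mM Tris-HCl pH 8.0, 150 mM KCl and 0.1% Triton X-100. Reactions ran 20 min at 25 °C and were read at OD600.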

TM90C6B strain = assay: Growth inhibition, TM90C6B strain; type: cell-based, Plasmodium falciparum; conditions: TM90C6B strain (atovaquone resistant)
[2] = tested on: P. falciparum CYTb^G33V strain; assay: Growth inhibition, P. falciparum CYTb^G33V mutant strain; type: cell-based, Plasmodium falciparum
[3] = tested on: PfscDHODH (P. falciparum line expressing S. cerevisiae DHODH); assay: Growth inhibition, PfscDHODH transgenic line; type: cell-based, Plasmodium falciparum; conditions: relative to Dd2
Outline: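 Asexual blood-stage parasites were cultured to 3–8% parasitaemia, counted on Giemsa smears, and diluted in medium to 2.0% parasitaemia and 2.0% haematocrit. This suspension was added to compound dispensed from DMSO, giving a final 1% parasitaemia and 1% haematocrit, with mefloquine as control. Plates were incubated for 72 h at 37 °C. Growth was read by SYBR Green I fluorescence in Tris/EDTA/saponin/Triton X-100 lysis buffer.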

[4] = tested on: P. berghei (ANKA GFP-luc) blood-stage parasites; assay: In vivo P. berghei blood-stage assay; parameters: species or system Plasmodium berghei; conditions: CD-1 mice; single 100 mg kg^−1 dose; parasites re-emerge very quickly
[5] = tested on: parasite cytosolic Na^+ concentration; assay: Parasite cytosolic Na+ concentration measurement; type: cell-based, Plasmodium falciparum; conditions: after treatment
[6] = read-out: PfDd2 EC50, asexual blood-stage parasites (Dd2), SAR table

Sequence of recombinant human DHODH (Q02127 whole entry): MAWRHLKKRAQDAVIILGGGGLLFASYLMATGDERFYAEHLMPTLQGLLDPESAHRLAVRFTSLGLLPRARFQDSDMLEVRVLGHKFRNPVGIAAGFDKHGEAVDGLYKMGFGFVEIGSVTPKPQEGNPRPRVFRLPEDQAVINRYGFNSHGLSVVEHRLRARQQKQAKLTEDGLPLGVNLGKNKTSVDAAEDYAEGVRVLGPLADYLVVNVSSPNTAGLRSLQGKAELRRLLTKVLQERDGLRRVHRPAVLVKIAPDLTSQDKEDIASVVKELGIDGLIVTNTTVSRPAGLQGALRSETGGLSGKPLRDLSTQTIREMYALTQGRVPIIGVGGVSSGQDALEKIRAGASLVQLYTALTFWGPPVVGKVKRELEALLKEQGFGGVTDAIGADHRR

COc1ccc(NC(=O)N2CCCCN3[C@H](CO)[C@H](c4ccc(C#CC5CC5)cc4)[C@@H]3C2)cc1 [BRD5774]
EC50 (P. falciparum Dd2; [6]): 12200 nM

COc1ccc(NC(=O)N2CCCCN3[C@H](CN4CCN(C)CC4)[C@H](c4ccc(C#Cc5ccccc5)cc4)[C@@H]3C2)cc1 [BRD6479]
EC50 (P. falciparum Dd2; [6]): 158 nM

CCCNC(=O)N1[C@H](C#N)[C@H](c2ccc(C#Cc3cccc(F)c3)cc2)[C@H]1CO [BRD7539]
EC50 (P. falciparum Dd2; read-out: EC50, asexual blood stages, in vitro): 10 nM | EC50 [1]: 15 nM | Inhibition of human DHODH orthologue (recombinant human DHODH): no inhibition | Change in potency (TM90C6B strain): unaffected | Change in potency [2]: unaffected | Potency against PfscDHODH [3]: markedly reduced potency; also recorded: selectively reduced potency

COc1ccc(NC(=O)N2CCCCN3[C@H](CN4CCC4)[C@H](c4ccc(C#Cc5ccccc5)cc4)[C@@H]3C2)cc1 [BRD8493]
EC50 (P. falciparum Dd2; [6]): 116 nM

COc1ccc(NC(=O)N2CCCN3[C@H](CO)[C@H](c4ccc(C#Cc5ccccc5)cc4)[C@@H]3C2)cc1 [BRD9599]
EC50 (P. falciparum Dd2; [6]): 850 nM

C[C@H]1[C@H](OC(=O)CCC(=O)O)O[C@@H]2O[C@@]3(C)CC[C@H]4[C@H](C)CC[C@@H]1[C@@]24OO3 [artesunate, reference compound]
Effect on parasites [4]: rapid suppression of parasites | Parasite cytosolic Na^+ concentration [5]: constant

O=C1C(O)=C([C@H]2CC[C@H](c3ccc(Cl)cc3)CC2)C(=O)c2ccccc21 [atovaquone, reference compound]
EC90 (P. falciparum Dd2; Plasmodium falciparum, DD2): 2 nM

OC(c1cc(C(F)(F)F)nc2c(C(F)(F)F)cccc12)C1CCCCN1 (centres unmarked) [mefloquine]
Parasite cytosolic Na^+ concentration [5]: constant

— paper PMC5515376 (Nature, 2016)
